Reference: ChEMBL document CHEMBL1142981, “Identification and synthesis of a novel selective partial PPARdelta agonist with full efficacy on lipid metabolism in vitro and in vivo” (J Med Chem, 2007)

Assays:
[1] = target: T1, Peroxisome proliferator-activated receptor alpha (Homo sapiens) (UniProt Q07869); assay: Activity at human liver PPAR alpha expressed in HEK293 cells by GAL4 transactivation assay relative to NNC61-4655; format: cell-based
T1 sequence (whole entry): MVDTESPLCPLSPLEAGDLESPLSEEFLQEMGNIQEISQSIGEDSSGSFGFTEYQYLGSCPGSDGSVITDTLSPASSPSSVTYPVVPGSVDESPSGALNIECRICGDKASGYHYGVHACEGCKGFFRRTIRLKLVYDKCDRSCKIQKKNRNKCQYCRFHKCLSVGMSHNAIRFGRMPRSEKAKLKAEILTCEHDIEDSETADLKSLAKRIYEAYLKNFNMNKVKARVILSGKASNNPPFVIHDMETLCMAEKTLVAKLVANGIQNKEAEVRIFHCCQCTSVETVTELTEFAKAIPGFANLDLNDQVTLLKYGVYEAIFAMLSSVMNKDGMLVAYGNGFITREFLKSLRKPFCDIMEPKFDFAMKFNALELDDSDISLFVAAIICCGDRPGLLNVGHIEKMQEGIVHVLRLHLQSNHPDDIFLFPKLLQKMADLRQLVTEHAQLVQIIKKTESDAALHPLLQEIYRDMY

L6 [2] = assay: Effect on fatty acid oxidation in rat L6 cells; format: functional, cell-based
Summary of the method: (§1)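 Rat L6 myoblasts differentiated 5 days in 2% serum, then treated 42 h with compound (refreshed at 24 h), followed by 6 h with 0.4 mM palmitate containing [9,10-3H]-palmitic acid on 2% fatty-acid-free BSA. Stopped with 10% TCA; released 3H-H2O collected by overnight equilibration at 50 °C and counted.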

L6 [3] = assay: Effect on increase in fatty acid oxidation in rat L6 cells relative to GW-501516; format: functional; set-up: concentration or dose not given beside the values; summary of the method: as §1
[4] = target: T2, Peroxisome proliferator-activated receptor delta (Homo sapiens, UniProt Q03181)
T2 sequence (Q03181 whole entry): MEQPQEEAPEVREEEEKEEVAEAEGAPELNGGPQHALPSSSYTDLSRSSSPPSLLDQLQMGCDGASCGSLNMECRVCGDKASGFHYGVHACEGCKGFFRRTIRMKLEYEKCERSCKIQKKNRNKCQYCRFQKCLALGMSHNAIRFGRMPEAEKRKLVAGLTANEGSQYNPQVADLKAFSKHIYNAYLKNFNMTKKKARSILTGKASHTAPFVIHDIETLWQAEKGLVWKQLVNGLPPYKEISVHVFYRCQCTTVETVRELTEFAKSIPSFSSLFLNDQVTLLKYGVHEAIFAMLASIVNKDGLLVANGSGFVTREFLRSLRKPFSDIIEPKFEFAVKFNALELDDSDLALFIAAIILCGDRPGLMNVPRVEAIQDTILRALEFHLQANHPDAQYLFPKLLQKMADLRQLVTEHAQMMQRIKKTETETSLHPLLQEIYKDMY

[5] = target: T3, Peroxisome proliferator-activated receptor alpha (Homo sapiens, UniProt Q07869); assay: Activity at human liver PPAR alpha expressed in HEK293 cells by PPAR-GAL4 transactivation assay; format: cell-based
T3 sequence (Q07869 whole entry): T1 sequence (whole entry)

[6] = Half life in Sprague-Dawley rat at 0.45 mg/kg, po; format: ADME, organism-based; set-up: dose 0.45 mg/kg, route oral; conditions: in vivo
Summary of the method: (§2)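 Male SD rats, single oral dose in 5% ethanol/10% HPCD/phosphate buffer pH 7.5-8.0, n = 8. One animal was killed at each of 5, 15, 30, 60, 90, 120, 240 and 360 min. EDTA plasma was analysed by turbulent-flow LC-MS/MS. Cmax, half-life and oral bioavailability were taken from the plasma curves, with bioavailability using a parallel i.v. arm.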

[7] = Plasma Cmax in Sprague-Dawley rat at 0.45 mg/kg, po; format: ADME, organism-based; set-up: dose 0.45 mg/kg, route oral; summary of the method: as §2
[8] = Clearance in Sprague-Dawley rat at 0.20 mg/kg, iv; format: ADME, organism-based; set-up: dose 0.2 mg/kg, route intravenous; conditions: in vivo, 0.2 mg/kg
Summary of the method: (§3)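 Male SD rats dosed once i.v. or p.o. (n = 8 per route), vehicle 5% ethanol, 10% HPCD, phosphate buffer pH 7.5-8.0. One animal sacrificed at each of 5, 15, 30, 60, 90, 120, 240 and 360 min; EDTA plasma analysed by high turbulence LC-MS/MS. Each data point represents one animal.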

[9] = Oral bioavailability in Sprague-Dawley rat at 0.45 mg/kg; format: ADME, organism-based; conditions: in vivo; summary of the method: as §2
[10] = Volume of distribution in Sprague-Dawley rat at 0.20 mg/kg, iv; format: ADME, organism-based; set-up: dose 0.2 mg/kg, route intravenous; conditions: in vivo, 0.2 mg/kg, read-out: Vss
Summary of the method: (§4)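 Male SD rats received a single p.o. or i.v. dose (n = 8 per route) in 5% ethanol, 10% HPCD and phosphate buffer, pH 7.5-8.0. At 5, 15, 30, 60, 90, 120, 240 and 360 min one rat was sacrificed per time point. EDTA plasma was assayed by high turbulence LC-MS/MS. Cmax and bioavailability were taken from oral dosing; volume of distribution is at steady state.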

[11] = Plasma Cmax in Sprague-Dawley rat at 0.43 mg/kg, po; format: ADME, organism-based; set-up: dose 0.43 mg/kg, route oral; summary of the method: as §4
[12] = Half life in Sprague-Dawley rat at 0.43 mg/kg, po; format: ADME, organism-based; set-up: dose 0.43 mg/kg, route oral; conditions: in vivo; summary of the method: as §3

SMILES	Efficacy [1] [%]	EC50 [4] [nM]	EC50 [5] [nM]	half-life [6] [h]	Cmax [7] [ng/mL]	clearance [8] [mL/min/kg]	bioavailability [9] [%]	Vd [10] [L/kg]	Cmax [11] [ng/mL]	half-life [12] [h]	EC50 (L6 [2]) [nM]	Activity (L6 [3]) [%]
CN(CCOc1ccc(CC2SC(=O)NC2=O)cc1)c1ccccn1 (stereo unspecified) [ROSIGLITAZONE]	> 24	–	–	–	–	–	–	–	–	–	5000	58
CC(C)(Oc1ccc(C(=O)c2ccc(Cl)cc2)cc1)C(=O)O [FENOFIBRIC ACID]	> 94	> 10000	> 10000	–	–	–	–	–	–	–	3000	70

More lines, main results first:

Efficacy [1] [%]	EC50 [4] [nM]	EC50 [5] [nM]	half-life [6] [h]	Cmax [7] [ng/mL]	clearance [8] [mL/min/kg]	bioavailability [9] [%]	Vd [10] [L/kg]	Cmax [11] [ng/mL]	half-life [12] [h]	SMILES	EC50 (L6 [2]) [nM]	Activity (L6 [3]) [%]
> 12	520	> 10000	–	–	–	–	–	–	–	O=C(O)CCc1ccc(OCC=C(c2ccc(Br)cc2)c2ccc(Br)cc2)cc1	212	69
< 10	2300	–	3.02	241	7	130	1.4	–	–	O=C(O)Cc1ccc(OCC=C(c2ccc(Br)cc2)c2ccc(Br)cc2)c(Cl)c1	379	85
> 14	1100	> 10000	–	–	6	–	1.4	252	7.45	O=C(O)Cc1ccc(OCC=C(c2ccc(Br)cc2)c2ccc(Br)cc2)cc1	204	62
